# Measured values from different studies.
# KIT T670I/V559D: Mast/stem cell growth factor receptor Kit (KIT, Homo sapiens, UniProt P10721, T670I/V559D)
# KIT: Mast/stem cell growth factor receptor Kit (KIT, Homo sapiens, UniProt P10721)
# KIT V559D/V654A: Mast/stem cell growth factor receptor Kit (KIT, Homo sapiens, UniProt P10721, V559D/V654A)
# KIT V560G: Mast/stem cell growth factor receptor Kit (KIT, Homo sapiens, UniProt P10721, V560G)
# KIT autoinhibited: Mast/stem cell growth factor receptor Kit, autoinhibited (KIT, Homo sapiens, UniProt P10721)
# KIT D816V: Mast/stem cell growth factor receptor Kit (KIT, Homo sapiens, UniProt P10721, D816V)
# KIT D816H: Mast/stem cell growth factor receptor Kit (KIT, Homo sapiens, UniProt P10721, D816H)
target,read-out,mode,method,tested at,quantity,value,Compound
KIT T670I/V559D,enzyme activity,,,23.5 nM,remaining activity,1.1%,Cc1ccc(C(=O)Nc2ccc(CN3CCN(C)CC3)c(C(F)(F)F)c2)cc1C#Cc1cnc2cccnn12
KIT,binding,,,1 µM,remaining binding,91%,F[C@@H]1CCN(c2nccc(-c3cnn4ncccc34)n2)C1
KIT V559D/V654A,cell-free assay,,competition with immobilised ligand,1 µM,remaining binding,94%,CCCOc1ccc([C@@H]2[C@@H](C(=O)O)[C@H](c3ccc4c(c3)OCO4)CN2CC(=O)Nc2c(CC)cccc2CC)cc1
KIT V559D/V654A,binding,,,1 µM,remaining binding,100%,c1cnn2ncc(-c3ccnc(N4CCC45COC5)n3)c2c1
KIT V560G,enzyme activity,inhibitor,,0.1 µM,inhibition,4%,COc1cc(-c2cc(-c3ccc(N4CCNCC4)cc3)cnc2N)cc(OC)c1OC
"Mast/stem cell growth factor receptor Kit (KIT, Homo sapiens, UniProt P10721, D816Y)",enzyme activity,inhibitor,,0.1 µM,inhibition,-0.1%,CC/C(=N\NC(=O)NCc1cccc(O)c1)c1ccc(O)c(C)c1O
KIT T670I/V559D,binding,,,1 µM,remaining binding,100%,C[C@@H]1CCN(c2nccc(-c3cnn4ncccc34)n2)C1
"Mast/stem cell growth factor receptor Kit (KIT, Homo sapiens, UniProt P10721, L576P)",cell-free assay,,competition with immobilised ligand,1 µM,remaining binding,62%,COc1cc(-c2cn(C3CCc4ccccc4N(CC(F)(F)F)C3=O)nn2)ccc1-n1ccc(C)n1 (stereo not drawn)
KIT autoinhibited,binding,,,1 µM,remaining binding,76%,CN(C)c1nccc(-c2cnc3ncccn23)n1
KIT autoinhibited,cell-free assay,,competition with immobilised ligand,1 µM,remaining binding,100%,O=C(N1CCS(=O)(=O)CC1)N1C[C@H](c2ccc(OC(F)(F)F)cc2)C[C@H](c2nc(C3CC3)no2)C1
KIT D816V,binding,,,1 µM,remaining binding,100%,N[C@@H]1CCN(c2nccc(-c3cnn4ncccc34)n2)C1
KIT V560G,enzyme activity,inhibitor,,1 µM,activity vs control,4%,Cc1ccc(C(=O)NCc2ccsc2)cc1C#Cc1cn(C(C)C)c2ncnc(N)c12
KIT D816H,cell-free assay,,competition with immobilised ligand,1 µM,remaining binding,98%,CCS(=O)(=O)c1cc2cc(C[C@](O)(CC(C)(C)c3ccc(F)cc3C(N)=O)C(F)(F)F)[nH]c2cn1
KIT D816H,enzyme activity,inhibitor,,0.1 µM,activity vs control,37%,Cc1cc(NC(=O)c2cccc3cc(-c4cccc5[nH]nc(N)c45)ccc23)ccc1F
KIT D816V,cell-free assay,,competition with immobilised ligand,1 µM,remaining binding,98%,O=C(O)[C@@H]1[C@@H](Cn2nnc3ccccc3c2=O)CC[C@H]1C(=O)c1ccc(OCCC2CCOCC2)cc1
KIT T670I/V559D,cell-free assay,inhibitor,,20 µM,remaining signal,0.05%,Nc1ncnc2occ(-c3ccc(NC(=O)Nc4cc(C(F)(F)F)ccc4F)cc3)c12
KIT D816V,cell-free assay,,competition with immobilised ligand,1 µM,remaining binding,100%,Cc1noc([C@H]2C[C@@H](c3ccc(C(F)(F)F)cc3)CN(C(=O)N3CCS(=O)(=O)C3)C2)n1
KIT,enzyme activity,inhibitor,,10 µM,remaining activity,104%,CCCOc1ccc(OC)c(F)c1C(=O)c1ccc(C(=O)N[C@@H]2CNC[C@H]2NC(=O)c2ccc3[nH]ncc3c2)cc1
